This is a sample that favours compounds with a hit; in the whole collection about 1.9% have one here.
DENV2 CPE: DENV2-induced cell death inhibition; DENV2-infected cells, cytopathic effect rescue, plate reader; CPE inhibition, % at 9.99 µM; hit rate 1.7% among 350,000; in the data active means CPE inhibition above about 20%, passing the limit was not always enough; inconclusive means no clear call, values can overlap the other calls; tested in BHK-21 cells;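 further: 0% = median of neutral control wells and 100% = median of positive control wells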
F508del corr: CFTR F508del correction in bronchial cells; CFBE cells, YFP halide quenching; stimulated with forskolin plus potentiator P3; % fluorescence drop versus neutral controls; activity (quench increase), % at 7.58 µM; hit rate 0.36% among 350,000;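 active means mean added fluorescence quench of at least 8% versus neutral control, with both replicates also reaching 8%; inconclusive means only one of the mean or replicate conditions met; inactive means mean below 8% and not both replicates reaching 8%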;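 further: cells transiently co-express mutant CFTR-F508del with the halide-sensitive YFP; corrector assay measuring rescue of mutant channel to the surface after 24 h compound exposure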
Cneo AK release: causes C. neoformans cell lysis | adenylate kinase release luminescence, 4 h; normalised: neutral wells 0, clomiphene wells 100 | hit rate 0.2% among 360,000 | lysis activity, % at 15 µM | AID 651654;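 active means mean lysis activity across replicates of at least 80%, whatever share of replicates individually reach that level; inactive means mean lysis activity below 80%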
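Test system: log-phase Cryptococcus neoformans yeast cells. Input: 5 × 10^6 yeast cells/mL. Medium: fresh YPD growth medium. Doses: single dose. Incubation: static 4 h at 37 °C with compound, 1 h detection. Measured by: luminescent adenylate kinase detection reagent. Read-out: signal increase indicating cell lysis. Benchmarks: Clomiphene.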
PGC1a acetyl inh: PGC1a acetylation modulation, inhibitor mode; inhibition, % at 15.6 µM; AID 651687; hit rate 0.17% among 350,000; U2OS PGC1a acetylation, AlphaScreen anti-acetyl-lysine; with virally co-expressed GCN5 acetyltransferase;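 active means every replicate shows inhibition of at least 40%; inconclusive means mean inhibition at least 40% but some replicate below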;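 further: 0% = neutral control wells and 100% = positive control wells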
FN deposit inh: fibronectin deposition inhibition. AH1F fibroblasts, Alexa488-fibronectin deposition fluorescence, overnight. inhibition, % at 12.6 µM. hit rate 0.086% among 350,000. AID 743247;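 active means mean inhibition across replicates of 30% or more, regardless of how many single replicates reach that level; inconclusive means mean under 30% yet at least half of replicates reach 30%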;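 further: positive control wells lacked labelled fibronectin entirely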
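Material: AH1F fibroblast monolayer depositing Alexa488-labelled fibronectin into matrix | Input: 10000 AH1F cells/well | Medium: DMEM plus 2% serum, read in PBS | Reagent: Alexa488-fibronectin, 24 nM final in well | Compound dosing: One dose per compound, pinned | Schedule: 1 h adhesion, overnight exposure | Measured by: Fluorescence at 485 nm excitation, 525 nm emission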
XiGFP reactiv: reactivates the inactive X chromosome in mouse fibroblasts; AID 743238; activation, % at 7.58 µM; hit rate 0.055% among 360,000; XiGFP mouse fibroblasts, % GFP-positive cells imaging, 3 d; cells co-treated with 5-aza-dC sensitizer; scaled so ellipticine positive control = 100%;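 active means mean normalized replicate activation at least 10% and every replicate at or above 10%; inconclusive means only one of the two criteria met; inactive means mean below 10% and not all replicates reach 10%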;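 further: 0% = median of on-plate neutral control wells and 100% = ellipticine 6 µM median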
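System: SV40-immortalized XiGFP fibroblast cells, line 68-5-11 / Incubation: 3-day compound exposure, then 15 min fixation at room temperature / Compound: single concentration per compound, delivered by pin transfer / Buffer or medium: DMEM plus 5-aza-dC sensitizer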
The depositor's hits bear a star; ? = inconclusive; . = not tested or not shown.

SMILES | DENV2 CPE | F508del corr | Cneo AK release | PGC1a acetyl inh | FN deposit inh | XiGFP reactiv
CC(=O)N(C)C[C@@H]1Oc2ccc(NS(C)(=O)=O)cc2CC(=O)N(C)C[C@@H]1C | . | . | . | . | 6 | 0
O=C(c1ccccn1)N1CC(=O)N2[C@H](CO)[C@@H](c3ccc(C#Cc4ccccc4)cc3)[C@@H]2C1 | 52* | 2 | . | -2 | . | 0
CC(=O)N1[C@H](C(=O)N(C)C)[C@@H](CO)[C@@H]2Cn3c(ccc(-c4ccccc4F)c3=O)[C@@H]21 | 34* | . | -4 | . | . | 1
CCc1ccc(C(=O)NNC(=O)CCN2CCN(Cc3ccccc3)CC2)cc1 | 2 | -2 | . | -7 | -4 | 0
CCN(C[C@H]1[C@H](c2ccc(-c3ccccc3)cc2)[C@H](CO)N1C(C)=O)C(C)=O | 16 | 2 | 9 | 0 | . | 0
COc1cccc(CNC(=O)C[C@@H]2C=C[C@@H](NC(C)=O)[C@H](CO)O2)c1 | -11 | 3 | -1 | 1 | -16 | 0
CNC(=O)C[C@@H]1CC[C@@H]2[C@H](COC[C@H](O)CN2S(=O)(=O)c2cccc(Cl)c2)O1 | 0 | 3 | 100* | -24 | -11 | 0
CN(CC(=O)Nc1cc(C(F)(F)F)ccc1-n1cncn1)Cc1nc2ccccc2c(=O)[nH]1 | -4 | -1 | 1 | 9 | 4 | 0
COc1ccc(C(=O)OCc2nc(N)nc(Nc3ccccc3C)n2)cc1OC | 5 | 8.4* | . | . | -7 | 0
Cc1ccc(OCC(=O)NNC(=O)[C@@H]2CCCC[C@@H]2C(=O)O)c(Br)c1 | -5 | 1 | 0 | 3 | -1 | 0
CCCCC(OC(=O)c1ccco1)C(=O)NCc1ccc(C)cc1 (stereo not drawn) | -2 | -1 | -1 | . | -10 | 0
CO[C@@H]1CN(C)C(=O)c2ccc(NC(=O)Nc3cc(F)ccc3F)cc2OC[C@H](C)N(C(=O)c2ccccn2)C[C@H]1C | 26* | 2 | 0 | 2 | -2 | 0
Cc1ccc(NC(=O)C(C)OC(=O)Cc2c[nH]c3ccccc23)cc1 (stereo not drawn) | 6 | 1 | . | . | -1 | 0
C[C@@H]1CN([C@H](C)CO)C(=O)c2cc(NS(=O)(=O)c3ccccc3)ccc2O[C@@H](C)CCCCO[C@H]1CN(C)Cc1ccc(Cl)c(Cl)c1 | 23* | 3 | 2 | 7 | . | -1
C=C1SC(Nc2c(C)cc(C)cc2C)=NC12CCCCC2 | ? | 11* | 6 | 1 | 3 | 0
CCc1cc(Cn2nc(-c3ccccc3C)cc2C(=O)O)on1 | 25* | 1 | -1 | . | -4 | 0
COc1ccc(NC(=O)N(C)C[C@@H]2OCCCC[C@@H](C)Oc3ccc(NC(=O)CCCN(C)C)cc3C(=O)N([C@@H](C)CO)C[C@H]2C)cc1 | 67* | 1 | -4 | 3 | . | 0
C=CCC12C=C(OC)C(=O)OC(OC)(C1O)[C@H](c1ccc3c(c1)OCO3)[C@H]2C (stereo partly drawn) | -4 | -1 | -1 | -13 | . | .
CCN(CC(=O)Nc1c(F)cccc1F)C(=O)CSCc1c(C)noc1C | -4 | -4 | . | . | -13 | 0
Fc1ccc(CNC2CCN(Cc3ccccc3)CC2)cc1 | 35* | -3 | -5 | 9 | 4 | 0
Cc1ccc(S(=O)(=O)N2C[C@@H](O)COC[C@H]3O[C@H](CC(=O)NCc4ccc5c(c4)OCO5)CC[C@@H]32)cc1 | . | -3 | 104* | 1 | -6 | 0
C[C@@H]1CN([C@@H](C)CO)C(=O)c2cc(NC(=O)Cc3ccccc3)ccc2O[C@@H](C)CCCCO[C@@H]1CN(C)C(=O)Cc1ccccc1 | -3 | -1 | 2 | 3 | -1 | 0
O=C(O)CNC(=O)c1ccc(NS(=O)(=O)c2ccc3ccccc3c2)cc1 | 31* | 1 | -1 | . | 0 | 0
C[C@@H]1CN([C@H](C)CO)C(=O)c2cc(NS(=O)(=O)c3cn(C)cn3)ccc2O[C@@H](C)CCCCO[C@H]1CN(C)S(=O)(=O)c1ccc(F)cc1 | -8 | -1 | . | 4 | 7 | 0
COCC(=O)N1CC2(CN(C(C)=O)C2)c2c([nH]c3cc(OC)ccc23)[C@@H]1CO | 20* | 0 | . | -9 | . | 0
SMILES | DENV2 CPE | F508del corr | Cneo AK release | PGC1a acetyl inh | FN deposit inh | XiGFP reactiv
COc1ccc2c3c([nH]c2c1)[C@@H](CO)N(C(=O)C1CCCCC1)CC31CN(Cc2nccs2)C1 | 2 | 0 | . | 0 | . | 0
C[C@@H]1CCCCO[C@H](CN(C)S(=O)(=O)c2ccc(F)cc2)[C@@H](C)CN([C@H](C)CO)C(=O)c2cc(NS(=O)(=O)c3cn(C)cn3)ccc2O1 | 23* | 0 | -6 | -2 | 13 | 0
COc1ccc(NC(=O)N[C@@H]2CC[C@H](CCNS(=O)(=O)c3ccccc3F)O[C@@H]2CO)cc1 | 6 | 1 | 7 | -3 | 4 | 0
C[C@H](CO)N1C[C@H](C)[C@H](CN(C)CC2CCCCC2)Oc2ccc(NC(=O)Nc3ccc4c(c3)OCO4)cc2CC1=O | 34* | 1 | 54 | 7 | . | 0
Cc1cccc(NC(=O)c2ccc(C3SCC(=O)N3CCc3ccccc3)cc2)c1 (stereo not drawn) | 2 | . | 2 | -3 | 33* | 0
C/C=C/c1cnc2c(c1)C(=O)N([C@@H](C)CO)C[C@H](C)[C@@H](CN(C)Cc1cccc(C(=O)O)c1)O2 | 2 | -2 | -1 | 3 | . | -1
COc1ccc(-c2cc(C(=O)N/N=C/c3cc(OC)c(OC)cc3OC)c3ccccc3n2)cc1 | 0 | -5 | -1 | 45* | 1 | 0
CCOc1ccc(N(CC(=O)Nc2cccc(C)c2)S(C)(=O)=O)cc1 | 43* | -3 | 7 | -4 | 1 | 0
C[C@@H]1CN([C@@H](C)CO)S(=O)(=O)c2ccc(/C=C/c3ccccc3)cc2O[C@H]1CN(C)C(=O)CN1CCOCC1 | 4 | -1 | -17 | 9 | . | -1
Cc1ccc(-c2nc(CS(=O)CC(=O)NCCCN3CC(C)CC(C)C3)c(C)o2)cc1 (stereo not drawn) | 1 | -2 | 0 | 4 | 3 | 22*
CC(C)NC(=O)Nc1ccc2c(c1)C(=O)N([C@H](C)CO)C[C@@H](C)[C@@H](CN(C)C(=O)Nc1ccc3c(c1)OCO3)O2 | 25* | 0 | -1 | 2 | . | 0
C[C@H](CO)N1C[C@H](C)[C@@H](CN(C)Cc2ccc3c(c2)OCO3)Oc2ccc(NS(=O)(=O)c3cccs3)cc2CC1=O | 7 | 3 | 2 | -2 | . | 0
Cc1coc2cc3oc(=O)c(CCC(=O)NCCCn4ccnc4)c(C)c3cc12 | -12 | 3 | 0 | -11 | . | .

Screens deposited in PubChem BioAssay by Broad Institute.
